Measurements gathered from unrelated publications.
Each line is one published result; the experiments were not run side by side. pEC50, pIC50: −log10 of the molar value.
Observed: cell growth or viability

| SMILES | cell line | technique | tested at | time | notes | quantity | result |
| --- | --- | --- | --- | --- | --- | --- | --- |
| O=C(NO)c1ccc(CNc2nc3cccc(-c4ccc5c(c4)OCO5)n3n2)cc1 | NCI-H322M | SRB | – | – | – | GI50 | 0.6 µM |
| C=C(F)C(=O)N1CCN(c2nc(OC[C@@H]3CCCN3C)nc3c2CCN(c2cccc4cccc(Cl)c24)C3)C[C@@H]1CC#N | SW1463 | ATP luminescence | – | – | 3D culture | pIC50 | 8.37 |
| O=C(c1ccc(Oc2ccc(OCc3ccccc3)cc2)c([N+](=O)[O-])c1)C(Cl)Cl | NCI-H1975 | MTT | 2.5 µM | – | – | inhibition | 95.2% |
| CC1(C)CCC(CN2CCN(c3ccc(C(=O)NS(=O)(=O)c4ccc(NCC5CCOCC5)c([N+](=O)[O-])c4)c(Oc4cnc5[nH]ccc5c4)c3)CC2)=C(c2ccc(Cl)cc2)C1 | Rec1 | ATP luminescence | – | 48 h | – | pIC50 | 6.31 |
| C#Cc1cccc(Nc2ncnc3cc(OCCOC)c(OCCOC)cc23)c1 | NCI-H1975 | MTT | – | 72 h | – | pIC50 | 4.26 |
| C=CC(=O)N1CCN(c2nc(=O)n(-c3c(C)ccnc3C(C)C)c3nc(-c4c(O)cccc4F)c(F)cc23)[C@@H](C)C1 | SW1463 | ATP luminescence | – | – | – | pIC50 | 6.88 |
| CC(C)Oc1ccc(S(=O)(=O)c2ccc(Oc3cc(OCC(N)=O)c(C(=O)C(Cl)Cl)cc3[N+](=O)[O-])cc2)cc1 | NCI-H1975 | MTT | – | 72 h | – | pIC50 | 6.52 |
| Cc1ncc(CN2CCc3ccccc3C2)c2cc(C(=O)c3ccc4c(c3)OCCO4)oc12 | NCI-H1975 | MTT | – | 72 h | – | pIC50 | 4.53 |
| O=C1c2ccccc2C(=O)c2c(Oc3ccc(C(=O)C(Cl)Cl)cc3[N+](=O)[O-])cccc21 | NCI-H1975 | MTT | 2.5 µM | – | – | inhibition | 97.1% |
| N[C@H]1CC[C@H](N[C@@H]2C[C@H]2c2ccccc2)CC1 | HEK293 | resazurin | – | – | – | pIC50 | 3.92 |
| CC(=O)Nc1ccc(Oc2ccc(C(=O)C(Cl)Cl)cc2[N+](=O)[O-])cc1 | NCI-H1975 | MTT | 2.5 µM | – | – | inhibition | 88.3% |
| CC1(CN)CCN(c2cnc3c(Sc4ccncc4Cl)n[nH]c3n2)CC1 | NCI-H1975 | – | – | 96 h | – | pIC50 | 5.18 |
| C=CC(=O)NC1CCN(c2ncc3ncnc(Nc4ccc(Oc5ccc6c(c5)ncn6C)c(C)c4)c3n2)CC1 | NCI-H322 | – | – | – | – | pEC50 | 6.33 |
| Cc1ccc2c(-c3cc4c(CNCc5cccnc5)cnc(C)c4o3)cc(=O)oc2c1C | NCI-H1975 | MTT | – | 72 h | – | pIC50 | 4.36 |
| O=C(c1ccccc1)c1ccc(Oc2ccc(C(=O)C(Cl)Cl)cc2[N+](=O)[O-])cc1 | NCI-H1975 | MTT | 2.5 µM | – | – | inhibition | 97.8% |
